Tests used:
Blood [1] = experiment: Biodistribution in FVB mouse blood assessed per gram of tissue at 1 to 4.8 MBq, iv after 5 mins; assay type: ADME, organism-based; conditions: in vivo
Method in brief: (§1)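 Male FVB mice (8–10 weeks, 25–29 g) received tracer iv (1.0–4.8 MBq, 7.1–34 pmol). Killed by cervical dislocation at 5, 15, 30, 60 or 90 min. Blood taken by heart puncture; tissues dissected, weighed and gamma-counted. Activity decay-corrected to injection time and given as %ID/g; mean ± SD, n = 4 per time point.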

Liver [2] = experiment: Biodistribution in FVB mouse liver assessed per gram of tissue at 1 to 4.8 MBq, iv after 5 mins; assay type: ADME, organism-based; conditions: in vivo; method in brief: as §1
Pancreas [3] = experiment: Biodistribution in FVB mouse pancreas assessed per gram of tissue at 1 to 4.8 MBq, iv after 5 mins; assay type: ADME, organism-based; conditions: in vivo
Method in brief: (§2)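 Male FVB mice (8–10 weeks, 25–29 g) given tracer 1.0–4.8 MBq/7.1–34 pmol iv; killed by cervical dislocation at set times (n = 4 per group). Blood by heart puncture; tissues dissected, weighed and gamma counted. Radioactivity decay-corrected to injection time, expressed as %ID/g, mean ± SD.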

Muscle tissue = experiment: Biodistribution in FVB mouse muscle assessed per gram of tissue at 1 to 4.8 MBq, iv after 5 mins; assay type: ADME, organism-based; conditions: in vivo; method in brief: as §1
Bone [4] = experiment: Biodistribution in FVB mouse bone assessed per gram of tissue at 1 to 4.8 MBq, iv after 5 mins; assay type: ADME, organism-based, Bone element; conditions: in vivo; method in brief: as §1
Brain [5] = experiment: Biodistribution in FVB mouse brain assessed per gram of tissue at 1 to 4.8 MBq, iv after 5 mins; assay type: ADME, organism-based; conditions: in vivo; method in brief: as §1
Pancreas [6] = experiment: Biodistribution in FVB mouse pancreas assessed per gram of tissue at 1 to 4.8 MBq, iv after 15 mins; assay type: ADME, organism-based; conditions: in vivo, 0.25 h; method in brief: as §2
Spleen = experiment: Biodistribution in FVB mouse spleen assessed per gram of tissue at 1 to 4.8 MBq, iv after 15 mins; assay type: ADME, organism-based; conditions: in vivo, 0.25 h; method in brief: as §2
Kidney [7] = experiment: Biodistribution in FVB mouse kidney assessed per gram of tissue at 1 to 4.8 MBq, iv after 15 mins; assay type: ADME, organism-based; conditions: in vivo, 0.25 h; method in brief: as §1
Brain [8] = experiment: Biodistribution in FVB mouse brain assessed per gram of tissue at 1 to 4.8 MBq, iv after 15 mins; assay type: ADME, organism-based; conditions: in vivo, 0.25 h; method in brief: as §1
Blood [9] = experiment: Biodistribution in FVB mouse blood assessed per gram of tissue at 1 to 4.8 MBq, iv after 30 mins; assay type: ADME, organism-based; conditions: in vivo, 0.5 h; method in brief: as §1
Heart [10] = experiment: Biodistribution in FVB mouse heart assessed per gram of tissue at 1 to 4.8 MBq, iv after 30 mins; assay type: ADME, organism-based; conditions: in vivo, 0.5 h; method in brief: as §1
Liver [11] = experiment: Biodistribution in FVB mouse liver assessed per gram of tissue at 1 to 4.8 MBq, iv after 30 mins; assay type: ADME, organism-based; conditions: in vivo, 0.5 h; method in brief: as §1
[12] = Biodistribution in FVB mouse small intestine assessed per gram of tissue at 1 to 4.8 MBq, iv after 30 mins; assay type: ADME, organism-based; conditions: in vivo, 0.5 h; method in brief: as §2
Bone [13] = experiment: Biodistribution in FVB mouse bone assessed per gram of tissue at 1 to 4.8 MBq, iv after 30 mins; assay type: ADME, organism-based, Bone element; conditions: in vivo, 0.5 h; method in brief: as §1
Brain [14] = experiment: Biodistribution in FVB mouse brain assessed per gram of tissue at 1 to 4.8 MBq, iv after 30 mins; assay type: ADME, organism-based; conditions: in vivo, 0.5 h; method in brief: as §1
Blood [15] = experiment: Biodistribution in FVB mouse blood assessed per gram of tissue at 1 to 4.8 MBq, iv after 60 mins; assay type: ADME, organism-based; conditions: in vivo, 1 h; method in brief: as §1
Heart [16] = experiment: Biodistribution in FVB mouse heart assessed per gram of tissue at 1 to 4.8 MBq, iv after 60 mins; assay type: ADME, organism-based; conditions: in vivo, 1 h; method in brief: as §1
Lung [17] = experiment: Biodistribution in FVB mouse lung assessed per gram of tissue at 1 to 4.8 MBq, iv after 60 mins; assay type: ADME, organism-based; conditions: in vivo, 1 h; method in brief: as §1
Pancreas [18] = experiment: Biodistribution in FVB mouse pancreas assessed per gram of tissue at 1 to 4.8 MBq, iv after 60 mins; assay type: ADME, organism-based; conditions: in vivo, 1 h; method in brief: as §2
Kidney [19] = experiment: Biodistribution in FVB mouse kidney assessed per gram of tissue at 1 to 4.8 MBq, iv after 60 mins; assay type: ADME, organism-based; conditions: in vivo, 1 h; method in brief: as §1
[20] = Biodistribution in FVB mouse small intestine assessed per gram of tissue at 1 to 4.8 MBq, iv after 60 mins; assay type: ADME, organism-based; conditions: in vivo, 1 h; method in brief: as §2
Brain [21] = experiment: Biodistribution in FVB mouse brain assessed per gram of tissue at 1 to 4.8 MBq, iv after 60 mins; assay type: ADME, organism-based; conditions: in vivo, 1 h; method in brief: as §1
Lung [22] = experiment: Biodistribution in FVB mouse lung assessed per gram of tissue at 1 to 4.8 MBq, iv after 90 mins; assay type: ADME, organism-based; conditions: in vivo, 1.5 h; method in brief: as §1
Pancreas [23] = experiment: Biodistribution in FVB mouse pancreas assessed per gram of tissue at 1 to 4.8 MBq, iv after 90 mins; assay type: ADME, organism-based; conditions: in vivo, 1.5 h; method in brief: as §2
Kidney [24] = experiment: Biodistribution in FVB mouse kidney assessed per gram of tissue at 1 to 4.8 MBq, iv after 90 mins; assay type: ADME, organism-based; conditions: in vivo, 1.5 h; method in brief: as §1
[25] = Biodistribution in FVB mouse small intestine assessed per gram of tissue at 1 to 4.8 MBq, iv after 90 mins; assay type: ADME, organism-based; conditions: in vivo, 1.5 h; method in brief: as §2
Plasma = experiment: Metabolic stability in FVB mouse plasma assessed as recovery of radioactivity at 1 to 4.8 MBq, iv by HPLC analysis; assay type: ADME, organism-based; conditions: in vivo
Method in brief: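 Brain homogenate or plasma from tracer plus GF120918 (5 mg/kg) co-injected FVB mice deproteinized with equal volume ice-cold acetonitrile; radioactivity in supernatant, precipitate and HPLC waste gamma counted to give recovery, mean ± SD (n = 7).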

Brain [26] = experiment: Biodistribution in BCRP knockout mouse brain at 3.3 to 4.9 MBq, iv after up to 60 mins; assay type: ADME, organism-based; conditions: in vivo, 1 h
Brain [27] = experiment: Biodistribution in P-gp/BCRP knockout mouse brain at 3.3 to 4.9 MBq, iv after up to 60 mins; assay type: ADME, organism-based; conditions: in vivo, 1 h
Brain [28] = experiment: Ratio of AUC (0 to 60 mins) in P-gp/BCRP knockout mouse brain to AUC (0 to 60 mins) in wild type mouse brain at 2.8 to 5.6 MBq, iv; assay type: ADME, organism-based; conditions: in vivo
Brain [29] = experiment: AUC (0 to 60 mins) in wild type mouse brain at 2.8 to 5.6 MBq, iv; assay type: ADME, organism-based; conditions: in vivo
Method in brief: (§3)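 Small-animal PET in male wild-type and knockout mice under isoflurane (1.0–1.5%), prone on the scanner bed. Tracer (2.8–5.6 MBq, 20–40 pmol) given iv, with or without co-injected GF120918 at 5 mg/kg. Dynamic 60-min list-mode scan. Decay-corrected SUV read from ROIs on brain, and on the ventricular cavity for blood. AUC taken over 0–60 min in SUV·min; n = 4 per group.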

Brain [30] = experiment: AUC (0 to 60 mins) in P-gp/BCRP knockout mouse brain at 2.8 to 5.6 MBq, iv; assay type: ADME, organism-based; conditions: in vivo; method in brief: as §3
Brain [31] = experiment: Ratio of AUC (0 to 60 mins) in P-gp knockout mouse brain to AUC (0 to 60 mins) in wild type mouse brain at 2.8 to 5.6 MBq, iv; assay type: ADME, organism-based; conditions: in vivo
Brain [32] = experiment: AUC (0 to 60 mins) in P-gp knockout mouse brain at 2.8 to 5.6 MBq, iv; assay type: ADME, organism-based; conditions: in vivo; method in brief: as §3
Brain [33] = experiment: AUC (0 to 60 mins) in BCRP knockout mouse brain at 2.8 to 5.6 MBq, iv; assay type: ADME, organism-based; conditions: in vivo; method in brief: as §3
Blood [34] = experiment: AUC (0 to 60 mins) in wild type mouse blood at 2.8 to 5.6 MBq, iv; assay type: ADME, tissue-based; method in brief: as §3
[35] = Fold increase in testis-to-blood ratio of drug level in FVB mouse at 1 to 4.8 MBq, iv co-administered with 5 mg/kg, iv of GF120918; conditions: testis and blood, with GF120918, 5 mg/kg iv

COc1cc(NC(=O)c2cnc3ccccc3c2)c(C(=O)Nc2ccc(CCN3CCc4cc(OC)c(OCC[18F])cc4C3)cc2)cc1OC
Drug uptake (Blood [1]): 1.39 % ID/g | Drug uptake (Liver [2]): 29.33 % ID/g | Drug uptake (Pancreas [3]): 6.05 % ID/g | Drug uptake (Muscle tissue): 2.23 % ID/g | Drug uptake (Bone [4]): 2.17 % ID/g | Drug uptake (Brain [5]): 0.13 % ID/g | Drug uptake (Pancreas [6]): 8.27 % ID/g | Drug uptake (Spleen): 6.73 % ID/g | Drug uptake (Kidney [7]): 16.09 % ID/g | Drug uptake (Brain [8]): 0.11 % ID/g | Drug uptake (Blood [9]): 0.63 % ID/g | Drug uptake (Heart [10]): 2.86 % ID/g | Drug uptake (Liver [11]): 23.23 % ID/g | Drug uptake [12]: 14.09 % ID/g | Drug uptake (Bone [13]): 1.45 % ID/g | Drug uptake (Brain [14]): 0.11 % ID/g | Drug uptake (Blood [15]): 0.61 % ID/g | Drug uptake (Heart [16]): 2.09 % ID/g | Drug uptake (Lung [17]): 16.06 % ID/g | Drug uptake (Pancreas [18]): 12.45 % ID/g | Drug uptake (Kidney [19]): 11.29 % ID/g | Drug uptake [20]: 22.42 % ID/g | Drug uptake (Brain [21]): 0.1 % ID/g | Drug uptake (Lung [22]): 15.76 % ID/g | Drug uptake (Pancreas [23]): 13.56 % ID/g | Drug uptake (Kidney [24]): 10.17 % ID/g | Drug uptake [25]: 24.45 % ID/g | Stability (Plasma): 95.3% | Activity (Brain [26]): Active | Activity (Brain [27]): Active | Ratio AUC (Brain [28]): 8.3 | SUV (Brain [29]): 4 | AUC (Brain [30]): 32.9 SUV·min | Ratio AUC (Brain [31]): 2.3 | SUV (Brain [32]): 9.1 | SUV (Brain [33]): 6.5 | AUC (Blood [34]): 33.2 SUV·min | Fold increase [35]: 5

COc1cc2c(cc1OC)CN(CCc1ccc(NC(=O)c3cccc4c(=O)c5cccc(OCC[18F])c5[nH]c34)cc1)CC2
Drug uptake (Blood [1]): 1.39 % ID/g | Drug uptake (Liver [2]): 4.88 % ID/g | Drug uptake (Pancreas [3]): 6.12 % ID/g | Drug uptake (Muscle tissue): 1.75 % ID/g | Drug uptake (Bone [4]): 1.99 % ID/g | Drug uptake (Brain [5]): 0.18 % ID/g | Drug uptake (Pancreas [6]): 9.68 % ID/g | Drug uptake (Spleen): 5.34 % ID/g | Drug uptake (Kidney [7]): 24.17 % ID/g | Drug uptake (Brain [8]): 0.16 % ID/g | Drug uptake (Blood [9]): 0.65 % ID/g | Drug uptake (Heart [10]): 1.38 % ID/g | Drug uptake (Liver [11]): 5.35 % ID/g | Drug uptake [12]: 7.6 % ID/g | Drug uptake (Bone [13]): 1.63 % ID/g | Drug uptake (Brain [14]): 0.14 % ID/g | Drug uptake (Blood [15]): 0.4 % ID/g | Drug uptake (Heart [16]): 1.19 % ID/g | Drug uptake (Lung [17]): 6.16 % ID/g | Drug uptake (Pancreas [18]): 15.14 % ID/g | Drug uptake (Kidney [19]): 23.44 % ID/g | Drug uptake [20]: 12.48 % ID/g | Drug uptake (Brain [21]): 0.17 % ID/g | Drug uptake (Lung [22]): 4.09 % ID/g | Drug uptake (Pancreas [23]): 15.21 % ID/g | Drug uptake (Kidney [24]): 19.98 % ID/g | Drug uptake [25]: 17.15 % ID/g | Stability (Plasma): 94.1% | Activity (Brain [26]): Active | Activity (Brain [27]): Active | Ratio AUC (Brain [28]): 9 | SUV (Brain [29]): 4.4 | AUC (Brain [30]): 39.8 SUV·min | Ratio AUC (Brain [31]): 2.4 | SUV (Brain [32]): 10.6 | SUV (Brain [33]): 5 | AUC (Blood [34]): 25.6 SUV·min | Fold increase [35]: 7
